According to PMC12928844 (Nature, 2025):

Assays:
[1] = tested on: K^cPC PDAC tumours; assay: Autochthonous K^cPC PDAC mouse model treatment study; format: in vivo; conditions: 2 weeks of treatment, 10 mg kg−1 daily
How it was run: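 C57BL/6;129S1 mixed-background mice of both sexes, with littermates as controls. Control and monotherapy groups went through the same procedure but received vehicle. The survival end point was set by overall health criteria scoring, and health status and weight were checked daily.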

[2] = tested on: K^c/cP LUAD tumours; assay: K^c/cP LUAD mouse model treatment study; format: in vivo; conditions: at humane end point; about 100 nodules per mouse at start
[3] = tested on: NSD2 and H3K36me2 levels in cell lines; assay: Western blot after KRASi treatment; format: cell-based; conditions: 100 nM sotorasib, 1 day
[4] = tested on: K^c/cP LUAD tumour cells; assay: scRNA-seq tumour fitness score of K^c/cP tumours; format: in vivo, mouse; conditions: 3 weeks of treatment
How it was run: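 KC/CP lung tumour-bearing mice (mixed C57BL/6;129S1, both sexes, littermate controls) received test compound at 100 mg kg−1 once daily i.p. in 40% (2-hydroxypropyl)-β-cyclodextrin, or vehicle. Tumour cells were filtered through 70 μm strainers, given ACK red-cell lysis, washed and counted for scRNA-seq. Malignant cells were called by inferCNV against normal mouse lung alveolar cells.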

Which results are given for `C=CC(=O)N1CCN(c2nc(=O)n(-c3c(C)ccnc3C(C)C)c3nc(-c4c(O)cccc4F)c(F)cc23)[C@@H](C)C1` [KRASi, sotorasib]?
ERK1/2 phosphorylation in PDAC tumour lysates (western) [1]: blocked ERK1 and ERK2 (ERK1/2) phosphorylation; individual tumours (nodules) eliminated [2]: ~75%; levels of NSD2 or H3K36me2 (western) [3]: does not impact; tumour fitness score (scRNA-seq) [4]: decreased score
